Measured values published in ChEMBL document CHEMBL1142889, “Synthesis and anticancer activity of a novel class of flavonoids: 2,4-diarylchromane[4,3-d]-delta(1,9b)-1,2,3-thiadiazolines” (Eur J Med Chem, 2007).
Values after ≈ are worked out from the molar mass of the structure shown.

What was measured:
[1] = Antiproliferative activity against ECA109 cells after 72 hrs by MTT assay; type: functional, cell-based; conditions: Homo sapiens, ECa-109, 72 h
Summary of the method: (§1)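 Cells were exposed to compound for 72 h. MTT in RPMI-1640 was then added and incubated for a further 4 h at 37 °C. Three replicate wells were used per point. IC50 for cell-viability inhibition was calculated from three independent experiments.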

PC-3 = experiment: Antiproliferative activity against PC3 cells after 72 hrs by MTT assay; type: functional, cell-based; conditions: Homo sapiens, PC-3, 72 h; summary of the method: as §1
MCF7 = experiment: Antiproliferative activity against MCF7 cells after 72 hrs by MTT assay; type: functional, cell-based; conditions: Homo sapiens, MCF7, 72 h; summary of the method: as §1
HL-60 [2] = experiment: Antiproliferative activity against HL60 cells after 72 hrs by MTT assay; type: functional, cell-based; conditions: Homo sapiens, HL-60, 72 h; summary of the method: as §1
A549 = experiment: Antiproliferative activity against A549 cells after 72 hrs by MTT assay; type: functional, cell-based; conditions: Homo sapiens, A549, 72 h; summary of the method: as §1
Bel-7402 = experiment: Antiproliferative activity against Bel7402 cells after 72 hrs by MTT assay; type: functional, cell-based; conditions: Homo sapiens, Bel-7402, 72 h; summary of the method: as §1
HL-60 [3] = experiment: Induction of apoptosis in HL60 cells assessed as DNA fragmentation at 2 ug/mL after 48 hrs by flow cytometry; type: functional, Homo sapiens
Summary of the method: (§2)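 HL-60 cells in exponential growth were treated for 48 h. They were washed twice in PBS and fixed in 70% ethanol at −20 °C. Cells were then RNase-treated for 1 h at 37 °C and stained with propidium iodide for 30 min at 4 °C. DNA content of 2 × 10⁴ cells was read by flow cytometry, and the sub-G0/G1 fraction was taken as apoptotic.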

HL-60 [4] = experiment: Induction of apoptosis in HL60 cells assessed as DNA fragmentation at 0.5 ug/mL after 48 hrs by flow cytometry; type: functional, Homo sapiens; summary of the method: as §2
CCRF S-180 [5] = experiment: Antitumor activity against S180 cells inoculated in ICR mouse assessed as inhibition at 80 mg/kg, ip after 8 days relative to control; type: functional; conditions: CCRF S-180, ip, 192 h, route intraperitoneal
Summary of the method: (§3)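 S180 sarcoma was first passaged in mice for 7 days, then 2.5 × 10⁶ viable cells/mouse were injected s.c. into the armpit of female ICR mice. Compound was given i.p. once daily for 7 consecutive days, starting 24 h after inoculation. Group sizes were 10, or 20 for the saline control. Cyclophosphamide 50.0 mg/kg was the positive control. On day 8 tumors were excised and weighed, and inhibition = (C − T)/C × 100 using mean tumor weights.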

CCRF S-180 [6] = experiment: Antitumor activity against S180 cells inoculated in ICR mouse assessed as tumor weight at 80 mg/kg, ip after 8 days; type: functional; conditions: route intraperitoneal; summary of the method: as §3
HL-60 [7] = experiment: Induction of apoptosis in HL60 cells assessed as DNA fragmentation at 1.0 ug/mL after 48 hrs by flow cytometry; type: functional, Homo sapiens; summary of the method: as §2
CCRF S-180 [8] = experiment: Antitumor activity against S180 cells inoculated in ICR mouse assessed as inhibition at 50 mg/kg, ip after 8 days relative to control; parameters: scale not given: the % may be the effect or the level left; conditions: route intraperitoneal

| SMILES | IC50 [1] | IC50 (PC-3) | IC50 (MCF7) | IC50 (HL-60 [2]) | IC50 (A549) | IC50 (Bel-7402) | Activity (HL-60 [3]) | Activity (HL-60 [4]) | inhibition in vivo at 80 mg/kg (CCRF S-180 [5]) | Activity (CCRF S-180 [6]) | Activity (HL-60 [7]) | Activity (CCRF S-180 [8]) |
| --- | --- | --- | --- | --- | --- | --- | --- | --- | --- | --- | --- | --- |
| CCOC12SN(c3ccc(NC(C)=O)cc3Cl)N=C1c1ccccc1OC2(OCC)c1ccc(Cl)cc1 (racemic) | 9.6 µg/mL (≈ 17.2 µM) | 4.1 µg/mL (≈ 7.34 µM) | 23.3 µg/mL (≈ 41.7 µM) | 2.2 µg/mL (≈ 3.94 µM) | 4.2 µg/mL (≈ 7.52 µM) | 21.3 µg/mL (≈ 38.1 µM) | – | – | – | – | – | – |
| CCOC12SN(c3ccc([N+](=O)[O-])cc3Cl)N=C1c1cc(C)ccc1OC2(OCC)c1cc2c(cc1Cl)OCO2 (racemic) | > 50 µg/mL | > 50 µg/mL | > 25 µg/mL | > 25 µg/mL | > 50 µg/mL | > 50 µg/mL | – | – | – | – | – | – |
| CCOC12SN(c3ccc([N+](=O)[O-])cc3Cl)N=C1c1cc(C)ccc1OC2(OCC)c1ccc(OC)cc1 (racemic) | > 50 µg/mL | > 50 µg/mL | > 25 µg/mL | > 25 µg/mL | > 50 µg/mL | 21.8 µg/mL (≈ 39.2 µM) | – | – | – | – | – | – |
| CCOC12SN(c3ccc(S(C)(=O)=O)cc3Cl)N=C1c1ccccc1OC2(OCC)c1ccc(Cl)cc1 (racemic) | 5.9 µg/mL (≈ 10.2 µM) | 3.1 µg/mL (≈ 5.35 µM) | 4.1 µg/mL (≈ 7.07 µM) | 2.8 µg/mL (≈ 4.83 µM) | 4.9 µg/mL (≈ 8.46 µM) | 10.3 µg/mL (≈ 17.8 µM) | 68.3% | 3.9% | 48.2% | 0.63 g | 25.3% | – |
| CCOC12SN(c3ccc(S(C)(=O)=O)cc3Cl)N=C1c1ccccc1OC2(OCC)c1ccc(OC)cc1 (racemic) | 5.9 µg/mL (≈ 10.3 µM) | 3.5 µg/mL (≈ 6.09 µM) | > 25 µg/mL | 1.8 µg/mL (≈ 3.13 µM) | 3.3 µg/mL (≈ 5.74 µM) | 23.5 µg/mL (≈ 40.9 µM) | – | – | – | – | – | – |
| CCOC12SN(c3ccc(S(C)(=O)=O)cc3Cl)N=C1c1cc(C)ccc1OC2(OCC)c1ccc(Cl)cc1 (racemic) | 11.5 µg/mL (≈ 19.4 µM) | 6 µg/mL (≈ 10.1 µM) | 2.5 µg/mL (≈ 4.21 µM) | 6 µg/mL (≈ 10.1 µM) | 10.3 µg/mL (≈ 17.4 µM) | 7.3 µg/mL (≈ 12.3 µM) | – | – | – | – | – | – |
| CCOC12SN(c3ccc([N+](=O)[O-])cc3Cl)N=C1c1c(OC)cc(OC)c(Cl)c1OC2(OCC)c1ccccc1Cl (racemic) | > 50 µg/mL | > 50 µg/mL | > 25 µg/mL | > 25 µg/mL | > 50 µg/mL | > 50 µg/mL | – | – | – | – | – | – |
| CCOC12SN(c3ccc([N+](=O)[O-])cc3Cl)N=C1c1c(OC)cc(OC)c(Cl)c1OC2(OCC)c1ccc(Cl)cc1 (racemic) | > 50 µg/mL | 15.8 µg/mL (≈ 24.7 µM) | > 25 µg/mL | 6.7 µg/mL (≈ 10.5 µM) | > 50 µg/mL | > 50 µg/mL | – | – | – | – | – | – |
| CCOC12SN(c3ccc([N+](=O)[O-])cc3Cl)N=C1c1cc(C)ccc1OC2(OCC)c1cc(OC)c(OC)cc1Cl (racemic) | > 50 µg/mL | > 50 µg/mL | > 25 µg/mL | > 25 µg/mL | > 50 µg/mL | > 50 µg/mL | – | – | – | – | – | – |
| CCOC12SN(c3ccc([N+](=O)[O-])cc3Cl)N=C1c1ccccc1OC2(OCC)c1ccc(OC)cc1 (racemic) | 9.6 µg/mL (≈ 17.7 µM) | 5.7 µg/mL (≈ 10.5 µM) | 23.3 µg/mL (≈ 43 µM) | 3.3 µg/mL (≈ 6.09 µM) | 5.1 µg/mL (≈ 9.41 µM) | 8.2 µg/mL (≈ 15.1 µM) | – | – | – | – | – | – |
| CCOC12SN(c3ccc([N+](=O)[O-])cc3Cl)N=C1c1ccccc1OC2(OCC)c1ccc(Cl)cc1 (racemic) | 6.9 µg/mL (≈ 12.6 µM) | 4.1 µg/mL (≈ 7.5 µM) | 15 µg/mL (≈ 27.5 µM) | 2.2 µg/mL (≈ 4.03 µM) | 3.8 µg/mL (≈ 6.95 µM) | 11.8 µg/mL (≈ 21.6 µM) | – | – | – | – | – | – |
| CCOC12SN(c3ccc([N+](=O)[O-])cc3Cl)N=C1c1cc(C)ccc1OC2(OCC)c1ccc(Cl)cc1 (racemic) | 14.8 µg/mL (≈ 26.4 µM) | > 50 µg/mL | > 25 µg/mL | > 25 µg/mL | 7.8 µg/mL (≈ 13.9 µM) | 18.6 µg/mL (≈ 33.2 µM) | – | – | – | – | – | – |
| CCOC12SN(c3ccc([N+](=O)[O-])cc3Cl)N=C1c1c(OC)cc(OC)c(Cl)c1OC2(OCC)c1ccc(C)cc1 (racemic) | 7.3 µg/mL (≈ 11.8 µM) | 7.3 µg/mL (≈ 11.8 µM) | > 25 µg/mL | 16.8 µg/mL (≈ 27.1 µM) | > 50 µg/mL | > 50 µg/mL | – | – | – | – | – | – |
| CCOC12SN(c3ccc([N+](=O)[O-])cc3Cl)N=C1c1c(OC)cc(OC)c(Cl)c1OC2(OCC)c1ccc(OC)cc1 (racemic) | > 50 µg/mL | 19.2 µg/mL (≈ 30.2 µM) | > 25 µg/mL | 23.2 µg/mL (≈ 36.4 µM) | 17.7 µg/mL (≈ 27.8 µM) | > 50 µg/mL | – | – | – | – | – | – |
| COc1cc(OC)c2c(c1Cl)OC(OC)(c1ccc(Cl)cc1)C1(OC)SN(c3ccc([N+](=O)[O-])cc3Cl)N=C21 (racemic) | 5.7 µg/mL (≈ 9.3 µM) | 2.9 µg/mL (≈ 4.73 µM) | 5.5 µg/mL (≈ 8.97 µM) | 3.2 µg/mL (≈ 5.22 µM) | 5.4 µg/mL (≈ 8.81 µM) | > 50 µg/mL | – | – | – | – | – | – |
| CCOC12SN(c3ccc(S(C)(=O)=O)cc3Cl)N=C1c1c(OC)cc(OC)c(Cl)c1OC2(OCC)c1ccc(Cl)cc1 (racemic) | 20.1 µg/mL (≈ 29.8 µM) | > 50 µg/mL | 12.6 µg/mL (≈ 18.7 µM) | 5.6 µg/mL (≈ 8.31 µM) | 14.5 µg/mL (≈ 21.5 µM) | 24.8 µg/mL (≈ 36.8 µM) | – | – | – | – | – | – |
| CCOC12SN(c3ccc(S(C)(=O)=O)cc3Cl)N=C1c1cc(C)ccc1OC2(OCC)c1ccc(OC)cc1 (racemic) | 1.5 µg/mL (≈ 2.55 µM) | 0.6 µg/mL (≈ 1.02 µM) | > 25 µg/mL | 0.6 µg/mL (≈ 1.02 µM) | 1.1 µg/mL (≈ 1.87 µM) | 40.4 µg/mL (≈ 68.6 µM) | – | – | – | – | – | – |
| CCOC12SN(c3ccc(NC(C)=O)cc3Cl)N=C1c1cc(C)ccc1OC2(OCC)c1ccc(Cl)cc1 (racemic) | 4.1 µg/mL (≈ 7.16 µM) | 2.4 µg/mL (≈ 4.19 µM) | 19.8 µg/mL (≈ 34.6 µM) | 1.3 µg/mL (≈ 2.27 µM) | 2.5 µg/mL (≈ 4.37 µM) | 10.5 µg/mL (≈ 18.3 µM) | – | – | – | – | – | – |
| O=P1(N(CCCl)CCCl)NCCCO1 (stereo not given) [CYCLOPHOSPHAMIDE ANHYDROUS] | – | – | – | – | – | – | – | – | – | – | – | 45.4% |
| O=C1CC(c2ccccc2)Oc2ccccc21 (stereo not given) [FLAVANONE] | 27.7 µg/mL (≈ 124 µM) | 16.6 µg/mL (≈ 74 µM) | > 25 µg/mL | 3.4 µg/mL (≈ 15.2 µM) | 14.2 µg/mL (≈ 63.3 µM) | > 50 µg/mL | – | – | – | – | – | – |
